Measured values published in ChEMBL document CHEMBL3351764, “Design, synthesis and biological activity of flavonoid derivatives as selective agonists for neuromedin U 2 receptor” (Bioorg Med Chem, 2014).

Target: Neuromedin-U receptor 2 (Homo sapiens, UniProt Q9GZQ4)
Assay: Agonist activity at human NMU2R transfected in HEK293 cells after 7 hrs by luciferase reporter gene assay
Assay type: cell-based
Conditions: read-out: EC50
In short: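 HEK-293 cells were stably co-transfected with a reporter gene construct and human NMU2R cDNA in pcDNA3.1(+), maintained under G418 selection at 37 °C in 5% CO2, then seeded and incubated overnight. Compounds were added at various concentrations for 7 h at 37 °C, followed by Bright-Glo luciferase read-out. Forskolin and NMU served as positive controls. EC50 was fitted by four-parameter logistic regression; means ± SEM of three independent experiments.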

Sequence of Neuromedin-U receptor 2 (Q9GZQ4 whole entry): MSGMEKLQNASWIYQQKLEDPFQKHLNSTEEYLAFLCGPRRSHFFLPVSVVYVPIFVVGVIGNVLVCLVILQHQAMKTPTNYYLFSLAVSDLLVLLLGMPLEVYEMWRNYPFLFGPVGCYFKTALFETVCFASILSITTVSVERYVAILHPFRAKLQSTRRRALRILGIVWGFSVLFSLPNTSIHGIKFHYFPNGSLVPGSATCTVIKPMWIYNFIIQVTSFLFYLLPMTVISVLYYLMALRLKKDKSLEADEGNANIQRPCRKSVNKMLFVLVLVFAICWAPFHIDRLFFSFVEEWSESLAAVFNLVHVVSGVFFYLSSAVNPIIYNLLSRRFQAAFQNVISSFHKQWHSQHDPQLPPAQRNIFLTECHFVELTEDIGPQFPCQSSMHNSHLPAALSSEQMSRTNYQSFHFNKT

EC50 [µM]	Compound
6.1	H-FRVDEEFQSPFASQSRGYFLFRPRN-NH2
1200	C[C@@H]1O[C@@H](OC[C@H]2O[C@@H](Oc3c(-c4ccc(O)c(O)c4)oc4cc(O)cc(O)c4c3=O)[C@H](O)[C@@H](O)[C@@H]2O)[C@H](O)[C@H](O)[C@H]1O [RUTIN]

Compound	EC50 [µM]
CNCC(O)c1ccc(O)cc1 (stereo not drawn) [OXEDRINE]	6.6
